According to ChEMBL document CHEMBL1641444, “Synthesis and evaluation of 6-[1-(2-[(18)F]fluoro-3-pyridyl)-5-methyl-1H-1,2,3-triazol-4-yl]quinoline for positron emission tomography imaging of the metabotropic glutamate receptor type 1 in brain” (Bioorg Med Chem, 2011):

What was measured:
Lung [1] = experiment: Biodistribution in lung of Sprague-Dawley rat at 17 MBq, iv after 30 mins by dissection method; assay type: ADME, organism-based; conditions: in vivo, 0.5 h
Method in brief: (§1)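 [¹⁸F]7a in saline (average 17 MBq/200 µL, 0.11 nmol) was given by tail vein. Rats were killed by cervical dislocation at 5, 15 or 30 min, with three rats per time point. Tissue radioactivity was measured by gamma counting, decay-corrected and expressed as %ID per gram of wet tissue.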

[2] = Ratio of drug uptake in Sprague-Dawley rat striatum to medulla at 17 MBq, iv after 10 to 15 mins by small-animal PET; conditions: in vivo
Cerebellum [3] = experiment: Biodistribution in cerebellum of Sprague-Dawley rat at 17 MBq, iv after 5 mins by dissection method; assay type: ADME, organism-based; conditions: in vivo
Method in brief: (§2)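 The [18F]ligand was given to rats as a saline solution (average 17 MBq, about 0.11 nmol) via the tail vein. Three rats per time point were killed by cervical dislocation at 5, 15 and 30 min. Dissected tissues were gamma-counted with decay correction, and results are expressed as % injected dose per gram of wet tissue.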

Bone = experiment: Biodistribution in bone of Sprague-Dawley rat at 17 MBq, iv after 30 mins by dissection method; assay type: ADME, organism-based, Bone element; conditions: in vivo, 0.5 h; method in brief: as §2
Lung [4] = experiment: Biodistribution in lung of Sprague-Dawley rat at 17 MBq, iv after 5 mins by dissection method; assay type: ADME, organism-based; conditions: in vivo; method in brief: as §1
Thalamus [5] = experiment: Biodistribution in thalamus of Sprague-Dawley rat at 17 MBq, iv after 30 mins by dissection method; assay type: ADME, organism-based; conditions: in vivo, 0.5 h; method in brief: as §1
Spleen [6] = experiment: Biodistribution in spleen of Sprague-Dawley rat at 17 MBq, iv after 15 mins by dissection method; assay type: ADME, organism-based; conditions: in vivo, 0.25 h; method in brief: as §1
Striatum = experiment: Biodistribution in striatum of Sprague-Dawley rat at 17 MBq, iv after 5 mins by dissection method; assay type: ADME, organism-based; conditions: in vivo; method in brief: as §1
Cerebellum [7] = experiment: Biodistribution in cerebellum of Sprague-Dawley rat at 17 MBq, iv after 30 mins by dissection method; assay type: ADME, organism-based; conditions: in vivo, 0.5 h; method in brief: as §2
Pancreas [8] = experiment: Biodistribution in pancreas of Sprague-Dawley rat at 17 MBq, iv after 30 mins by dissection method; assay type: ADME, organism-based; conditions: in vivo, 0.5 h; method in brief: as §1
Blood [9] = experiment: Biodistribution in blood of Sprague-Dawley rat at 17 MBq, iv after 15 mins by dissection method; assay type: ADME, organism-based; conditions: in vivo, 0.25 h; method in brief: as §2
[10] = Biodistribution in pons-medulla of Sprague-Dawley rat at 17 MBq, iv after 15 mins by dissection method; assay type: ADME, organism-based; conditions: in vivo, 0.25 h; method in brief: as §1
Muscle tissue [11] = experiment: Biodistribution in muscle of Sprague-Dawley rat at 17 MBq, iv after 30 mins by dissection method; assay type: ADME, organism-based; conditions: in vivo, 0.5 h; method in brief: as §1
Thalamus [12] = experiment: Biodistribution in thalamus of Sprague-Dawley rat at 17 MBq, iv after 5 mins by dissection method; assay type: ADME, organism-based; conditions: in vivo; method in brief: as §1
[13] = Biodistribution in pons-medulla of Sprague-Dawley rat at 17 MBq, iv after 5 mins by dissection method; assay type: ADME, organism-based; conditions: in vivo; method in brief: as §1
[14] = test system: Cerebellum (Mus musculus); experiment: Metabolic stability in cerebellum of mouse assessed as reduction of parent compound level at 3.7 MBq, iv after 30 mins by HPLC analysis; parameters: scale not given: the % may be the effect or the level left; conditions: in vivo, 0.5 h
Heart [15] = experiment: Biodistribution in heart of Sprague-Dawley rat at 17 MBq, iv after 15 mins by dissection method; assay type: ADME, organism-based; conditions: in vivo, 0.25 h; method in brief: as §2
[16] = test system: Cerebellum (Mus musculus); experiment: Metabolic stability in cerebellum of mouse assessed as reduction of parent compound level at 3.7 MBq, iv after 15 mins by HPLC analysis; parameters: scale not given: the % may be the effect or the level left; conditions: in vivo, 0.25 h
Cerebral cortex = experiment: Biodistribution in cerebral cortex of Sprague-Dawley rat at 17 MBq, iv after 5 mins by dissection method; assay type: ADME, organism-based; conditions: in vivo; method in brief: as §2
[17] = Biodistribution in olfactory bulb of Sprague-Dawley rat at 17 MBq, iv after 15 mins by dissection method; assay type: ADME, organism-based; conditions: in vivo, 0.25 h; method in brief: as §1
Spleen [18] = experiment: Biodistribution in spleen of Sprague-Dawley rat at 17 MBq, iv after 5 mins by dissection method; assay type: ADME, organism-based; conditions: in vivo; method in brief: as §1
Hippocampus = experiment: Biodistribution in hippocampus of Sprague-Dawley rat at 17 MBq, iv after 15 mins by dissection method; assay type: ADME, organism-based; conditions: in vivo, 0.25 h; method in brief: as §2
Heart [19] = experiment: Biodistribution in heart of Sprague-Dawley rat at 17 MBq, iv after 5 mins by dissection method; assay type: ADME, organism-based; conditions: in vivo; method in brief: as §2
Muscle tissue [20] = experiment: Biodistribution in muscle of Sprague-Dawley rat at 17 MBq, iv after 15 mins by dissection method; assay type: ADME, organism-based; conditions: in vivo, 0.25 h; method in brief: as §1
[21] = Metabolic stability in plasma of ddy mouse assessed as reduction of parent compound level at 3.7 MBq, iv after 15 mins by HPLC analysis; parameters: scale not given: the % may be the effect or the level left; conditions: 0.25 h
Kidney [22] = experiment: Biodistribution in kidney of Sprague-Dawley rat at 17 MBq, iv after 5 mins by dissection method; assay type: ADME, organism-based; conditions: in vivo; method in brief: as §2
Liver = experiment: Biodistribution in liver of Sprague-Dawley rat at 17 MBq, iv after 5 mins by dissection method; assay type: ADME, organism-based; conditions: in vivo; method in brief: as §1
[23] = Ratio of drug uptake in Sprague-Dawley rat hippocampus to medulla at 17 MBq, iv after 10 to 15 mins by small-animal PET; conditions: in vivo
[24] = Ratio of drug uptake in Sprague-Dawley rat thalamus to medulla at 17 MBq, iv after 10 to 15 mins by small-animal PET; conditions: in vivo
Spleen [25] = experiment: Biodistribution in spleen of Sprague-Dawley rat at 17 MBq, iv after 30 mins by dissection method; assay type: ADME, organism-based; conditions: in vivo, 0.5 h; method in brief: as §1
Kidney [26] = experiment: Biodistribution in kidney of Sprague-Dawley rat at 17 MBq, iv after 30 mins by dissection method; assay type: ADME, organism-based; conditions: in vivo, 0.5 h; method in brief: as §2
[27] = Biodistribution in pons-medulla of Sprague-Dawley rat at 17 MBq, iv after 30 mins by dissection method; assay type: ADME, organism-based; conditions: in vivo, 0.5 h; method in brief: as §1
Pancreas [28] = experiment: Biodistribution in pancreas of Sprague-Dawley rat at 17 MBq, iv after 5 mins by dissection method; assay type: ADME, organism-based; conditions: in vivo; method in brief: as §1
[29] = Metabolic stability in plasma of ddy mouse assessed as reduction of parent compound level at 3.7 MBq, iv after 30 mins by HPLC analysis; parameters: scale not given: the % may be the effect or the level left; conditions: 0.5 h
[30] = Biodistribution in whole brain of Sprague-Dawley rat at 17 MBq, iv after 5 mins by dissection method; assay type: ADME, organism-based; conditions: in vivo; method in brief: as §1
[31] = Biodistribution in whole brain of Sprague-Dawley rat at 17 MBq, iv after 30 mins by dissection method; assay type: ADME, organism-based; conditions: in vivo, 0.5 h; method in brief: as §1
Kidney [32] = experiment: Biodistribution in kidney of Sprague-Dawley rat at 17 MBq, iv after 15 mins by dissection method; assay type: ADME, organism-based; conditions: in vivo, 0.25 h; method in brief: as §2
Muscle tissue [33] = experiment: Biodistribution in muscle of Sprague-Dawley rat at 17 MBq, iv after 5 mins by dissection method; assay type: ADME, organism-based; conditions: in vivo; method in brief: as §1
[34] = Biodistribution in small intestine of Sprague-Dawley rat at 17 MBq, iv after 5 mins by dissection method; assay type: ADME, organism-based; conditions: in vivo; method in brief: as §1
[35] = Biodistribution in small intestine of Sprague-Dawley rat at 17 MBq, iv after 15 mins by dissection method; assay type: ADME, organism-based; conditions: in vivo, 0.25 h; method in brief: as §1
[36] = Biodistribution in whole brain of Sprague-Dawley rat at 17 MBq, iv after 15 mins by dissection method; assay type: ADME, organism-based; conditions: in vivo, 0.25 h; method in brief: as §1
Blood [37] = experiment: Biodistribution in blood of Sprague-Dawley rat at 17 MBq, iv after 30 mins by dissection method; assay type: ADME, organism-based; conditions: in vivo, 0.5 h; method in brief: as §2

Cc1c(-c2ccc3ncccc3c2)nnn1-c1cccnc1[18F]
Drug uptake (Lung [1]): 0.17 % ID/g
Ratio [2]: 1.55
Drug uptake (Cerebellum [3]): 1.21 % ID/g
Drug uptake (Bone): 0.22 % ID/g
Drug uptake (Lung [4]): 0.5 % ID/g
Drug uptake (Thalamus [5]): 0.1 % ID/g
Drug uptake (Spleen [6]): 0.25 % ID/g
Drug uptake (Striatum): 0.54 % ID/g
Drug uptake (Cerebellum [7]): 0.2 % ID/g
Drug uptake (Pancreas [8]): 0.21 % ID/g
Drug uptake (Blood [9]): 0.26 % ID/g
Drug uptake [10]: 0.21 % ID/g
Drug uptake (Muscle tissue [11]): 0.1 % ID/g
Drug uptake (Thalamus [12]): 0.73 % ID/g
Drug uptake [13]: 0.47 % ID/g
Stability [14]: 67%
Drug uptake (Heart [15]): 0.24 % ID/g
Stability [16]: 91%
Drug uptake (Cerebral cortex): 0.44 % ID/g
Drug uptake [17]: 0.24 % ID/g
Drug uptake (Spleen [18]): 0.43 % ID/g
Drug uptake (Hippocampus): 0.22 % ID/g
Drug uptake (Heart [19]): 0.47 % ID/g
Drug uptake (Muscle tissue [20]): 0.14 % ID/g
Stability [21]: 23%
Drug uptake (Kidney [22]): 0.76 % ID/g
Drug uptake (Liver): 2.3 % ID/g
Ratio [23]: 1.42
Ratio [24]: 1.91
Drug uptake (Spleen [25]): 0.16 % ID/g
Drug uptake (Kidney [26]): 0.39 % ID/g
Drug uptake [27]: 0.13 % ID/g
Drug uptake (Pancreas [28]): 0.75 % ID/g
Stability [29]: 4%
Drug uptake [30]: 0.52 % ID/g
Drug uptake [31]: 0.11 % ID/g
Drug uptake (Kidney [32]): 0.57 % ID/g
Drug uptake (Muscle tissue [33]): 0.28 % ID/g
Drug uptake [34]: 3.06 % ID/g
Drug uptake [35]: 4.64 % ID/g
Drug uptake [36]: 0.23 % ID/g
Drug uptake (Blood [37]): 0.15 % ID/g
